Rows were chosen to be rich in hits. Some 2.7% of all compounds tested hit in one or more screens of this group.
RAM inhibit: inhibitors of the yeast RAM network, primary screen, dse1pr::URA3 reporter, 5-FOA selection; S. cerevisiae dse1pr::URA3 reporter, 5-FOA growth OD615, 2 d; analog-sensitive cbk1-as2 kinase mutant strain; inhibition, % at 50 µM; 190,000 tested, 1.8% active;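 active = inhibition above a set limit, 3 SD over mean compound inhibition, cut at about 8.4% in these data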;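 note: 0% = DMSO-only wells with no growth and 100% = 10 µM 1-NA-PP1 full growth; inhibition rescues growth on 5-FOA so higher OD means more RAM inhibition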
Phagocytosis inh: inhibitors of macrophage phagocytosis, primary screen, imaging, J774A.1 cells, IgG beads. J774A.1 macrophage IgG-bead phagocytosis. AID 1029, 2008. inhibition, % at 5 µM. 110,000 tested, 0.07% active;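 active = inhibition above the mean of the plate negative controls plus 5 SD, cut at about 13% in these data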;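 note: phagocytic index as fraction of beads internalized from green versus red external bead signal; plate controls were DMSO negative control for no effect and cytochalasin-D positive control for full effect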
Yeast lifespan up: compounds extending yeast replicative lifespan, primary screen, S. cerevisiae, OD615; S. cerevisiae growth with nicotinamide; deaD strain in restrictive glucose medium; inhibition of the nicotinamide effect, % at 10 µM; 130,000 tested, 0.68% active;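 active = inhibition above a set limit, placed 3 SD over the median of all compounds, cut at about 26% in these data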;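 note: 0% = nicotinamide-treated wells and 100% = cells grown without nicotinamide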
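assay system = DeaD-strain S. cerevisiae | buffer or medium = restrictive glucose medium | reagent = 1.5 mM nicotinamide | compound = 10 µM single point, 0.25% DMSO | incubation = 48 h compound exposure at 30 °C, humidified | signal = OD615 measurement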
Yeast growth inh: growth inhibitors of yeast BB579 in restrictive medium, primary screen, yeast lifespan-shortening project, S. cerevisiae; OD615, 48 h; AID 804, 2007; 140,000 tested, 0.51% active; inhibition, % at 10 µM;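 active = inhibition above a set limit, 3 SD over the mean compound inhibition, cut at about 44% in these data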
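Test system: Saccharomyces cerevisiae DeaD strain BB579, replicative lifespan model yeast | Buffer or medium: Restrictive CSMM-D medium | Doses: One dose, 10 µM compound with 0.25% DMSO | Incubation: 48 h exposure, 30 °C | Detection: Culture absorbance at 615 nm | Control set: Amphotericin B at 10 µg/mL as positive control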
An asterisk follows results filed as active; nt = not tested or not shown; [ ] = dose if it differs, or a comment.

SMILES	RAM inhibit	Phagocytosis inh	Yeast lifespan up	Yeast growth inh
CCN(CC)S(=O)(=O)c1ccc(N2CCOCC2)c(NC(=O)Cc2ccccc2)c1	0.5	-8.4	3.8	-31.9
CCOC(=O)C1=C(C)Nc2nc(=S)[nH]n2C1c1ccc(Cl)cc1 (configuration not stated)	3.3	-3.2	61.8*	-49.6
COCCNC(=S)N(CCc1c(C)[nH]c2ccc(Cl)cc12)Cc1cccs1	9.8*	nt	nt	nt
CCC(=O)N1c2ccccc2[C@@H](N(C(C)=O)c2ccccc2)C[C@H]1C	0.5	-1.5	1.2	-55.6
Cc1ccc(C)c(N(CC(=O)NC2CCCC2)C(=O)c2oc(C(C)(C)C)cc2C)c1	9.5*	0.5	-4.4	-37.8
CCC(=O)N(CCC(c1ccccc1)c1ccco1)Cc1cccs1 (configuration not stated)	0.8	nt	4.3	-47.1
Cc1cccc(OCCC(=O)NCC(=O)Nc2cccc(C)c2C)c1	0.4	-12.0	-0.9	-25.7
CC(C)C(O)(C#CCN1CCCCCC1)c1ccccc1 (configuration not stated)	2.1	nt	nt	nt
COCCCNc1c2c3c(cccc3[nH]c1=O)C(=O)c1ccccc1-2	-1.1	2.7	34.7*	0.3
COc1cccc(CC(=O)Nc2ccc3nc(C)sc3c2)c1	-1.1	-11.3	-2.6	79.3*
COc1cc(/C=C2\SC(=S)N(CCC(=O)Nc3ccccc3)C2=O)cc(OC)c1OC	4.9	nt	nt	nt
Cc1ccccc1C(=O)c1ccc2c(c1)n(C)c(=O)n2C	0.6	0.9	3.6	-64.4
COc1ccc(/C=C2/C(=O)N(Cc3ccccc3)N=C2C)cc1	1.1	3.0	26.7*	-56.4
COc1ccc(O[C@H]2C=C[C@@H](c3ccccc3)O[C@@H]2COC(=O)CC/C(C)=N/O[C@@H](C)CN2CCCCc3nc(C)c(C)cc32)cc1	-0.8	nt	-2.8	-44.0
Cc1cc(C)nc(NC(=NCCc2c[nH]c3ccccc23)NC(=O)Nc2cccc([N+](=O)[O-])c2)n1	6.5	-8.3	0.5	-4.7
CN(/N=C/c1ccc2c(c1)OCO2)c1ccccc1	4.1	nt	-10.2	-47.2
Cc1noc(NS(=O)(=O)c2ccc(N/C=C\C(=O)c3ccncc3)cc2)c1C	4.5	-1.3	23.8	-29.3
O=C(CSc1nnc(Cc2cc(=O)[nH]c(=O)[nH]2)n1-c1ccccc1)N1CCCc2ccccc21	8.6*	nt	-3.5	-20.4
O=C(Nc1cc(Cl)ccc1N1CCCCC1)c1cccs1	4.0	-0.3	-9.8	-48.4
N#C/C(=N/O)c1nc(-c2ccc(F)cc2)cs1	-1.5	2.0	-3.2	54.0*
CNc1oc(-c2cccc3ccccc23)nc1C#N	2.6	-0.7	-15.4	-32.8
Cc1ccc2nc(NC(=O)C3CCN(S(=O)(=O)c4cnc[nH]4)CC3)sc2c1	11.1*	1.3	6.3	-50.4
O=C(CCc1nnc(CCCCc2ccccc2)o1)NCc1cc(F)ccc1F	11*	nt	nt	nt
Cc1ccc(C(=O)Nc2ccccc2Oc2ccccc2)cc1[N+](=O)[O-]	10.7*	nt	-9.2	-90.6
CCOC(=O)c1sc(NC(=O)c2ccc(S(=O)(=O)N(C)C)cc2)nc1C	10.1*	-0.4	-15.3	-44.5
SMILES	RAM inhibit	Phagocytosis inh	Yeast lifespan up	Yeast growth inh
COc1cc(/C=C/C(=O)OCC(=O)Nc2ccc(NC(C)=O)cc2)cc(S(=O)(=O)N2CCc3ccccc32)c1OC	10.3*	nt	nt	nt
COc1ccc(C(=O)NNC(=O)CCn2nnc(-c3ccc(C)cc3)n2)cc1OC	9.2*	nt	nt	nt
O=c1[nH]c2ccccc2nc1Cc1ccccc1	0.6	-1.1	42.7*	-71.9
Cc1c(Cl)cnc(NC(=O)COC(=O)c2cccc(S(=O)(=O)N3c4ccccc4CC3C)c2)c1Cl (configuration not stated)	6.5	-0.6	3.7	-42.5
Cc1cc(C(C)(C)C)oc1C(=O)N(CC(=O)NC1CCCC1)Cc1ccccc1	3.0	-0.9	4.9	-30.9
CCN(CC)S(=O)(=O)c1ccc(C(=O)NCC(c2ccc(OC)cc2)N2CCOCC2)cc1 (configuration not stated)	-0.6	nt	nt	nt
Cc1cc(OCC(=O)OCC(=O)Nc2cc(C(F)(F)F)ccc2N2CCOCC2)ccc1Cl	9.1*	-12.2	-3.7	-37.5
O=C(CCSc1nnc(-c2ccncc2)o1)Nc1cccc(Cl)c1	3.6	nt	nt	nt
CN1CCc2cc3c(c4c2[C@H]1[C@H](O)c1ccccc1-4)OCO3	-0.1	nt	-5.1	62.1*
Cc1cc(C(=O)COC(=O)c2ccc(Br)o2)c(C)n1Cc1ccco1	10.3*	nt	nt	nt
CCc1ccc(S(=O)(=O)NCc2cn3ccsc3n2)s1	2.1	-4.8	-3.8	18.0
COc1ccc(/C(N)=N/OC(=O)CN(C)S(=O)(=O)c2ccc(C)cc2)cc1	7.0	nt	nt	nt
O=C(CNC(=S)N(Cc1ccccc1)Cc1cccs1)NCc1ccc(F)cc1	8.8*	nt	nt	nt
O=C1C2N=NN(CC(=O)N3N=C(c4ccccc4)CC3c3ccc([N+](=O)[O-])cc3)C2C(=O)N1c1ccccc1 (configuration not stated)	4.0	nt	nt	nt
O=S(=O)(/C=C/c1ccccc1)Oc1ccccc1	-1.3	166.4*	12.1	7.4
Cc1noc(NS(=O)(=O)c2ccc(N/C=C/C(=O)c3ccc(F)cc3)cc2)c1C	10.8*	nt	nt	nt
CCOC(=O)C1=C(C)Nc2nc(SCC)nn2C1c1ccc(OC)cc1 (configuration not stated)	3.3	1.0	-6.5	-30.1
CC(Oc1ccc(-c2ccccc2)c(F)c1)c1ccn(S(=O)(=O)c2ccc(F)cc2)n1 (configuration not stated)	9.4*	nt	1.1	-26.8
COc1ccc2nc(Nc3nc(CSc4ccc(C)cc4)cc(=O)[nH]3)nc(C)c2c1	11*	nt	nt	nt
CCOc1ccc2nc(SCC(=O)Nc3cc4c(cc3C(C)=O)OCO4)[nH]c2c1	1.7	nt	-4.3	-33.3
CCOC(=O)c1nn(-c2ccc(F)cc2)c2nc(-c3ccccc3)c(C#N)c(=O)n12	8.2	-1.1	27.2*	-37.8
COc1ccccc1C1=NOC(COC(=O)c2ccc(Br)cc2)C1 (configuration not stated)	10.5*	-9.5	-0.7	-62.1
COc1ccc(O[C@H]2C=C[C@@H](c3ccccc3)O[C@@H]2COC(=O)CC/C(C)=N/O[C@@H](C)c2cn([C@H](CO)Cc3ccccc3)nn2)cc1	10.6*	nt	3.1	-60.0
O=C(/C=C/c1ccco1)Nc1nc(-c2ccccc2)cs1	1.9	nt	-4.8	-13.8
COn1c(SCc2cccc(Cl)c2)nc2ccccc2c1=O	4.7	nt	20.7	2.0
SMILES	RAM inhibit	Phagocytosis inh	Yeast lifespan up	Yeast growth inh
COc1ccccc1OCCC(=O)OCC(=O)Nc1ncc(Cl)cc1Cl	3.4	-0.5	-11.2	-72.3
Cn1nc(C(F)(F)F)c(/C=N/OC(=O)c2ccccc2)c1Cl	2.8	nt	-5.3	-3.3
Cc1cccc(Cn2ncc(Cl)c(Cl)c2=O)c1	2.5	-1.9	-18.5	49.2*
COc1ccc(NC(=O)c2c(C(F)(F)F)nn(C)c2SCc2ccccc2Cl)cc1	0.9	nt	24.8	-64.2
O=C(Cn1c(=O)oc2ccccc21)N1CCOCC1	-0.2	nt	nt	nt
CCCOc1ccc(/C=N/Nc2cccc([N+](=O)[O-])c2)c(O)c1	8.9*	8.2	-0.8	-65.1
O=[N+]([O-])c1ccc(O)c(/C=N/Nc2ccccn2)c1	-1.1	-11.1	-9.4	99.5*
Cc1cc(C)nc(NS(=O)(=O)c2ccc(NC(=O)CCN3C(=O)c4ccccc4C3=O)cc2)n1	0.1	-0.5	37.9*	5.9

Source: PubChem BioAssay (several laboratories)
